{"source": "ChEMBL document CHEMBL1141075", "about": "“4-Oxo-4,7-dihydrothieno[2,3-b]pyridines as non-nucleoside inhibitors of human cytomegalovirus and related herpesvirus polymerases” (J Med Chem, 2005)", "key": {"Vero [1]": {"tested_on": "Vero", "assay": "Antiviral activity against herpes simplex virus type 1 KOS (AraAr13) plaque forming unit grown on Human foreskin fibroblast cells upon incubation for 1 hour at 37 degrees C with compound dissolved in DMSO", "assay_type": "functional, cell-based", "details": "Chlorocebus sabaeus", "how_it_was_run": "(§1)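 Plaque reduction: about 50 PFU added per well of a 24-well dish of the appropriate cells, 1 h at 37 °C, then the inoculum was replaced by drug-containing DMEM with 10% FBS and 0.8% carboxymethyl cellulose. DMSO stocks were 200-fold. Plates were held at 37 °C until plaques formed. Plaques were counted microscopically or after crystal violet stain. Percent inhibition was taken against the uninhibited control, with IC50 by linear regression.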"}, "HFF [2]": {"tested_on": "HFF", "assay": "Antiviral activity against human cytomegalovirus Ad169 (V823A) plaque forming unit grown on Human foreskin fibroblast cells upon incubation for 1 hour at 37 degrees C with compound dissolved in DMSO", "assay_type": "functional, cell-based, Human betaherpesvirus 5", "how_it_was_run": "as §1"}, "Vero [3]": {"tested_on": "Vero", "assay": "Antiviral activity against herpes simplex virus type 1 KOS (V823A) plaque forming unit grown on Human foreskin fibroblast cells upon incubation for 1 hour at 37 degrees C with compound dissolved in DMSO", "assay_type": "functional, cell-based", "details": "Chlorocebus sabaeus", "how_it_was_run": "as §1"}, "Vero [4]": {"tested_on": "Vero", "assay": "Antiviral activity against herpes simplex virus type 1 KOS (PAAr5) plaque forming unit grown on African green monkey kidney Vero cells upon incubation for 1 hour at 37 degrees C with compound dissolved in DMSO", "details": "Chlorocebus sabaeus"}, "HFF [5]": {"tested_on": "HFF", "assay": "Antiviral activity against human cytomegalovirus Ad169 (WT) plaque forming unit grown on Human foreskin fibroblast cells upon incubation for 1 hour at 37 degrees C with compound dissolved in DMSO", "assay_type": "functional, cell-based, Human betaherpesvirus 5", "how_it_was_run": "as §1"}, "Vero [6]": {"tested_on": "Vero", "assay": "Antiviral activity against herpes simplex virus type 1 KOS (PFAr2) plaque forming unit grown on Human foreskin fibroblast cells upon incubation for 1 hour at 37 degrees C with compound dissolved in DMSO", "assay_type": "functional, cell-based", "details": "Chlorocebus sabaeus", "how_it_was_run": "as §1"}, "Vero [7]": {"tested_on": "Vero", "assay": "Antiviral activity against herpes simplex virus type 2 (WT) plaque forming unit grown on Human foreskin fibroblast cells upon incubation for 1 hour at 37 degrees C with compound dissolved in DMSO", "assay_type": "functional, cell-based", "details": "Chlorocebus sabaeus", "how_it_was_run": "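Plaque reduction: about 50 PFU per well onto the appropriate cell monolayer, adsorbed 1 h at 37 °C. Inoculum was then replaced with DMEM containing 10% FBS, 0.8% carboxymethyl cellulose and diluted compound from 200-fold DMSO stocks. Plates were held at 37 °C until plaques formed, which were counted microscopically or after crystal violet staining. IC50 came from linear regression of % inhibition versus untreated control, as the mean of two determinations.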"}}, "data": [{"smiles": "Cn1cc(C(=O)NCc2ccc(Cl)cc2)c(=O)c2cc(CN3CCOCC3)sc21", "values": [{"measurement": "IC50", "setting": "Vero [1]", "value": 2.1, "unit": "µM"}, {"measurement": "IC50", "setting": "HFF [2]", "value": 6.2, "unit": "µM"}, {"measurement": "IC50", "setting": "Vero [3]", "value": "> 50", "unit": "µM"}, {"measurement": "IC50", "setting": "Vero [4]", "value": 0.8, "unit": "µM"}, {"measurement": "IC50", "setting": "HFF [5]", "value": 1.5, "unit": "µM"}, {"measurement": "IC50", "setting": "Vero [6]", "value": 2.5, "unit": "µM"}, {"measurement": "IC50", "setting": "Vero [7]", "value": 0.8, "unit": "µM"}]}]}
